Test results taken from ChEMBL document CHEMBL5252639, “Exploration of cytotoxic potential and tubulin polymerization inhibition activity of cis-stilbene-1,2,3-triazole congeners” (RSC Med Chem, 2023).

Columns and labels:
B16-F10 = assay: Cytotoxicity against mouse B16-F10 cells assessed as inhibition of cell growth measured for 24 hrs by MTT assay; assay type: functional, cell-based; settings: B16-F10, 24 h
In short: (§1)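 Cells were kept at 37 °C with 5% CO2 in suitable medium with 10% FBS and 1% antibiotic-antimycotic, and passaged at 80-90% confluency using 0.25% trypsin/1 mM EDTA. They were seeded at 1×10^3–4×10^3 cells/well and attached overnight. Compounds came from 10 mM DMSO stocks diluted in medium and were applied for 24 h. MTT (0.5 mg/mL) was added for 4 h at 37 °C, formazan was dissolved in DMSO, and absorbance was read at 570 nm.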

BT-474 = assay: Cytotoxicity against human BT-474 cells assessed as inhibition of cell growth measured for 24 hrs by MTT assay; assay type: functional, cell-based; settings: BT-474, 24 h; in short: as §1
A549 = assay: Cytotoxicity against human A549 cells assessed as inhibition of cell growth measured for 24 hrs by MTT assay; assay type: functional, cell-based; settings: A549, 24 h; in short: as §1
HCT-116 [1] = assay: Cytotoxicity against human HCT-116 cells assessed as inhibition of cell growth measured for 24 hrs by MTT assay; assay type: functional, cell-based; settings: HCT-116, 24 h; in short: as §1
Tubulin (Homo sapiens) = Tubulin (Homo sapiens) (UniProt P68371+Q9H4B7+P0DPH7+P68366+Q13509+Q71U36+P04350+Q3ZCM7+P07437+P68363+Q9BQE3+Q6PEY2+Q13885+Q9BVA1+Q9BUF5); assay: Inhibition of tubulin polymerization in human HCT-116 cells at 3 uM measured after 1 hr relative to control; assay type: cell-based
HCT-116 [2] = assay: Induction of apoptosis in human HCT-116 cells assessed as late apoptotic cells at 0.55 uM measured after 24 hrs by Annexin V-FITC/propidium iodide staining based flow cytometry (reference value: 0.00%); assay type: functional
HCT-116 [3] = assay: Induction of morphological change in human HCT-116 cells assessed as cell rounding incubated for 24 hrs by phase contrast microscopic analysis; assay type: functional, cell-based; settings: dose 1.62-6.5 µM
In short: (§2)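 HCT-116 plated at 1 × 10^6 cells/mL in RPMI + 10% FBS and allowed to adhere 24 h at 37 °C, 5% CO2. […] After 24 h, morphology imaged by phase-contrast microscopy at 20X.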

HCT-116 [4] = assay: Induction of apoptosis in human HCT-116 cells assessed as horseshoe shaped nuclei measured for 24 hrs by DAPI staining based microscopic analysis; assay type: functional, cell-based; settings: dose 1.62-6.5 µM
In short: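 Then PBS wash, 4% paraformaldehyde fixation 30 min, 0.1% Triton X permeabilisation 15 min, 1 µM DAPI 15 min, PBS wash. Imaged by fluorescence microscopy (ex 350/em 460 nm), 20X.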

HCT-116 [5] = assay: Induction of cell cycle arrest in human HCT-116 cells assessed as accumulation of cells at G2/M phase at 0.55 uM measured after 24 hrs by PI staining based flow cytometry analysis relative to control (reference value: 15.61%)
HCT-116 [6] = assay: Induction of cell cycle arrest in human HCT-116 cells assessed as accumulation of cells at S phase at 0.55 uM measured after 24 hrs by PI staining based flow cytometry analysis relative to control (reference value: 5.55%)
HCT-116 [7] = assay: Induction of apoptosis in human HCT-116 cells assessed as necrotic cells at 0.55 uM measured after 24 hrs by Annexin V-FITC/propidium iodide staining based flow cytometry (reference value: 0.00%); assay type: functional
HCT-116 [8] = assay: Induction of cell cycle arrest in human HCT-116 cells assessed as accumulation of cells at G0/G1 phase at 0.55 uM […] by PI staining based flow cytometry analysis relative to control (reference value: 70.34%); assay type: functional
HCT-116 [9] = assay: Induction of morphological change in human HCT-116 cells assessed as cell detachment incubated for 24 hrs by phase contrast microscopic analysis; assay type: functional, cell-based; in short: as §2
HCT-116 [10] = assay: Induction of apoptosis in human HCT-116 cells assessed as early apoptotic cells at 0.55 uM measured after 24 hrs by Annexin V-FITC/propidium iodide staining based flow cytometry (reference value: 0.28%); assay type: functional
HCT-116 [11] = assay: Induction of morphological change in human HCT-116 cells assessed as change in cell shape incubated for 24 hrs by phase contrast microscopic analysis; assay type: functional, cell-based; settings: dose 1.62-6.5 µM; in short: as §2
HCT-116 [12] = assay: Induction of apoptosis in human HCT-116 cells assessed as viable cells at 0.55 uM measured after 24 hrs by Annexin V-FITC/propidium iodide staining based flow cytometry (reference value: 99.71%); assay type: functional; settings: read-out: Activity

| SMILES | IC50 (B16-F10) [µM] | IC50 (BT-474) [µM] | IC50 (A549) [µM] | IC50 (HCT-116 [1]) [µM] | also measured |
| --- | --- | --- | --- | --- | --- |
| COc1ccc(/C=C(/C(=O)OCc2cn(Cc3ccccc3)nn2)c2ccc(OC)c(OC)c2)cc1OC | 16.1 | 14.9 | 32.7 | 20.2 | – |
| COc1ccc(C(=O)Cn2cc(COC(=O)/C(=C/c3ccc(OC)c(OC)c3)c3ccc4c(c3)OCO4)nn2)cc1 | 37.7 | > 50 | 31.3 | > 50 | – |
| COc1ccc(/C=C(/C(=O)OCc2cn(Cc3ccc([N+](=O)[O-])cc3)nn2)c2ccc(OC)c(OC)c2)cc1OC | 17.5 | 28.4 | 36.8 | 35 | – |
| COc1ccc(/C=C(/C(=O)OCc2cn(CC(=O)c3ccc(C)cc3)nn2)c2ccc(OC)c(OC)c2)cc1OC | > 50 | 40.7 | 41.7 | 33.4 | – |
| COc1ccc(/C=C(/C(=O)OCc2cn(CC(=O)c3ccc(Cl)c(Cl)c3)nn2)c2ccc3c(c2)OCO3)cc1OC | 41.6 | > 50 | 25.5 | > 50 | – |
| COc1ccc(/C=C(/C(=O)OCc2cn(CC(=O)c3ccccc3)nn2)c2ccc3c(c2)OCO3)cc1OC | 30.9 | > 50 | 30.8 | > 50 | – |
| CC(=O)O[C@H]1C(=O)[C@@]2(C)[C@H]([C@H](OC(=O)c3ccccc3)[C@]3(O)C[C@H](OC(=O)[C@H](O)[C@@H](NC(=O)c4ccccc4)c4ccccc4)C(C)=C1C3(C)C)[C@]1(OC(C)=O)CO[C@@H]1C[C@@H]2O | – | – | – | – | inhibition (Tubulin (Homo sapiens)): 49.5% |
| COc1cc2c(c(OC)c1OC)-c1ccc(OC)c(=O)cc1[C@@H](NC(C)=O)CC2 [COLCHICINE] | – | 12.5 | 0.89 | 0.55 | Activity (HCT-116 [2]): 61.81%; Activity (HCT-116 [3]): Dose-Dependent Effect; Activity (HCT-116 [4]): Dose-Dependent Effect; Activity (HCT-116 [5]): 40.57%; Activity (HCT-116 [6]): 6.61%; Activity (HCT-116 [7]): 6.78%; Activity (HCT-116 [8]): 54.45%; Activity (HCT-116 [9]): Dose-Dependent Effect; Activity (HCT-116 [10]): 10.32%; Activity (HCT-116 [11]): Dose-Dependent Effect; viability at 0.55 µM (HCT-116 [12]): 31.1% |
| COc1ccc(/C=C(/C(=O)OCc2cn(CC(=O)c3ccc(Cl)cc3)nn2)c2ccc(OC)c(OC)c2)cc1OC | > 50 | > 50 | 38.6 | 31.9 | – |
| COc1ccc(/C=C(/C(=O)OCc2cn(CC(=O)c3ccc(Br)cc3)nn2)c2ccc(OC)c(OC)c2)cc1OC | > 50 | > 50 | 42.9 | 35.8 | – |
| COc1ccc(C(=O)Cn2cc(COC(=O)/C(=C/c3ccc(OC)c(OC)c3)c3ccc(OC)c(OC)c3)nn2)cc1 | 14.1 | 47.5 | 41.9 | 18 | – |
| COc1ccc(/C=C(/C(=O)OCc2cn(Cc3cccc(Cl)c3)nn2)c2ccc(OC)c(OC)c2)cc1OC | 22.8 | > 50 | > 50 | 21.2 | – |
| COc1ccc(/C=C(/C(=O)OCc2cn(Cc3ccc(Br)cc3)nn2)c2ccc(OC)c(OC)c2)cc1OC | 1.53 | 20.7 | 15.2 | 25.3 | – |
| COc1ccc(/C=C(/C(=O)OCc2cn(CC(=O)c3ccccc3)nn2)c2ccc(OC)c(OC)c2)cc1OC | 40.2 | 16.2 | 38.2 | 23.5 | – |
| COc1ccc(/C=C(/C(=O)OCc2cn(Cc3ccccc3[N+](=O)[O-])nn2)c2ccc(OC)c(OC)c2)cc1OC | 39.5 | 40.8 | 41 | 38.1 | – |
| COc1ccc(/C=C(/C(=O)OCc2cn(Cc3ccccc3F)nn2)c2ccc(OC)c(OC)c2)cc1OC | 17.4 | 26.2 | 29.2 | 22.1 | – |
| COc1ccc(/C=C(/C(=O)OCc2cn(CC(=O)c3ccc(Cl)c(Cl)c3)nn2)c2ccc(OC)c(OC)c2)cc1OC | 29.6 | 47.5 | 37 | 26.5 | – |
| COc1ccc(/C=C(/C(=O)OCc2cn(Cc3cc(C)ccc3C)nn2)c2ccc(OC)c(OC)c2)cc1OC | 40.8 | 20.1 | > 50 | 49.9 | – |
| COc1ccc(/C=C(/C(=O)OCc2cn(Cc3ccc(C)cc3)nn2)c2ccc(OC)c(OC)c2)cc1OC | 1.73 | 12.4 | 12.4 | 21.1 | – |
| COc1ccc(/C=C(/C(=O)OCc2cn(Cc3ccc(F)cc3)nn2)c2ccc(OC)c(OC)c2)cc1OC | 2.37 | 17.1 | 28.9 | 21.6 | – |
| COc1ccc(/C=C(/C(=O)OCc2cn(CC(=O)c3ccc(Cl)cc3)nn2)c2ccc3c(c2)OCO3)cc1OC | 28.9 | > 50 | 37.3 | > 50 | – |
